Measured values reported in ChEMBL document CHEMBL1126989, “Synthesis and cytotoxicity of 1,6,7,8-substituted 2-(4'-substituted phenyl)-4-quinolones and related compounds: identification as antimitotic agents interacting with tubulin” (J Med Chem, 1993).
Converted amounts (≈) assume the structure as drawn.

Assays:
L1210 (1565) = assay: Cytotoxicity in vitro expressed as 50% reduction in cell number after a 3-day incubation, in murine leukemia L-1210 cell line; assay type: functional, cell-based; settings: Mus musculus, 72 h
Summary of the method: (§1)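 Cell lines adapted to antibiotic-free RPMI-1640 with 10% fetal calf serum; ca. 1×10^5 cells per well, overnight stabilization, then serial dilutions added, quadruplicate per concentration; medium-only controls. After 3-4 days, MTT added and incubated overnight; formazan dissolved in DMSO, absorbance at 570 nm. EC50 calculated from two data points bracketing 50% growth inhibition. Actinomycin as positive control.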

P388 = assay: Cytotoxicity in vitro expressed as 50% reduction in cell number after a 3-day incubation, in murine leukemia P-388 cell line; assay type: functional, cell-based; settings: Mus musculus, P388, 72 h; summary of the method: as §1
A549 = assay: Cytotoxicity in vitro expressed as 50% reduction in cell number after a 3-day incubation, in human lung carcinoma A-549 cell line; assay type: functional, cell-based; settings: A549, 72 h; summary of the method: as §1
KB = assay: Cytotoxicity in vitro expressed as 50% reduction in cell number after a 3-day incubation, in human epidermoid carcinoma KB cell line; assay type: functional, cell-based; settings: 72 h; summary of the method: as §1
HCT-8 = assay: Cytotoxicity in vitro expressed as 50% reduction in cell number after a 3-day incubation, in human ileocecal carcinoma HCT-8 cell line; assay type: functional, cell-based; settings: HCT-8, 72 h; summary of the method: as §1
RPMI-7951 = assay: Cytotoxicity in vitro expressed as 50% reduction in cell number after a 3-day incubation, in human melanoma RPMI-7951 cell line; assay type: functional, cell-based; settings: RPMI-7951, 72 h; summary of the method: as §1
Tubulin beta chain = Tubulin beta chain (Bos taurus, UniProt Q6B856); assay: Inhibition of tubulin polymerization; assay type: functional
Summary of the method: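 Bovine brain tubulin 1.0 mg/mL (10 μM) with 1.0 M repurified monosodium glutamate, 1.0 mM MgCl2, 4% DMSO and drug; preincubated 15 min at 37 °C, chilled, GTP added; turbidity at 350 nm after jump from 0 to 37 °C, followed 20 min.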

COLO 205 [1] = assay: Inhibition of in vitro cell growth which reduces cell growth to 50% of level at start of experiment in colon COLO-205 cell line (<-4 in one experiment, >-4 in other experiment); assay type: functional, Homo sapiens
Summary of the method: (§2)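 NCI in vitro disease-oriented screen across about 60 human tumour cell lines. The value is the LC50-type level: the drug concentration that cuts cell number to 50% of the count at the start of the experiment. Values are averages of 2 assays.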

COLO 205 [2] = assay: Inhibition of in vitro cell growth which reduces cell growth to level at start of experiment in colon COLO-205 cell line; assay type: functional, Homo sapiens
HCC 2998 [3] = assay: Inhibition of in vitro cell growth which reduces cell growth to level at start of experiment in colon HCC2998 cell line; assay type: functional, Homo sapiens
HCC 2998 [4] = assay: Inhibition of in vitro cell growth which reduces cell growth to 50% of level at start of experiment in colon HCC2998 cell line; assay type: functional, Homo sapiens; summary of the method: as §2
HT-29 [5] = assay: Inhibition of in vitro cell growth which reduces cell growth to 50% of level at start of experiment in colon HT-29 cell line; assay type: functional, Homo sapiens; summary of the method: as §2
KM-20L2 [6] = assay: (§3) Inhibition of in vitro cell growth which reduces cell growth to 50% of level at start of experiment in colon KM-20L2 cell line; assay type: functional, Homo sapiens; summary of the method: as §2
KM-20L2 [7] = assay: (§4) Inhibition of in vitro cell growth which reduces cell growth to level at start of experiment in colon KM-20L2 cell line; assay type: functional, Homo sapiens
SF-539 [8] = assay: Inhibition of in vitro cell growth which reduces cell growth to 50% of level at start of experiment in CNS SF-539 cell line(<-4 in one experiment, >-4 in other experiment); assay type: functional, Homo sapiens; summary of the method: as §2
SF-539 [9] = assay: Inhibition of in vitro cell growth which reduces cell growth to level at start of experiment in CNS SF-539 cell line; assay type: functional, Homo sapiens
Tubulin (Bos taurus) [10] = target: T1, Tubulin (Bos taurus) (UniProt Q6B856+Q862L2+Q862F3); assay: Percentage inhibition of colchicine binding(10:1 ratio of inhibitor: colchicine); assay type: protein assay; settings: concentration not given here
Tubulin (Bos taurus) [11] = target: T1, Tubulin (Bos taurus); assay: Percentage inhibition of colchicine binding(1:1 ratio of inhibitor: colchicine); assay type: protein assay; settings: concentration not given here
HT-29 [12] = assay: Inhibition of in vitro cell growth which reduces cell growth to level at start of experiment in colon HT-29 cell line; assay type: functional, Homo sapiens
[13] = Percentage inhibition of colchicine binding(1: 1 ratio of inhibitor: colchicine); assay type: functional; settings: concentration not given here
COLO 205 [14] = assay: Inhibition of in vitro cell growth which reduces cell growth to 50% of level at start of experiment in colon COLO-205 cell line; assay type: functional, Homo sapiens; summary of the method: as §2
[15] = as §3; assay type: functional, Homo sapiens; summary of the method: as §2
[16] = as §4; assay type: functional, Homo sapiens
SF-539 [17] = assay: Inhibition of in vitro cell growth which reduces cell growth to 50% of level at start of experiment in CNS SF-539 cell line; assay type: functional, Homo sapiens; summary of the method: as §2
Tubulin (Bos taurus) [18] = target: T1, Tubulin (Bos taurus); assay: Percentage inhibition of colchicine binding by derivatives of 2-phenyl-4-quinolone at the ratio of 10:1; assay type: protein assay; settings: concentration not given here
Tubulin (Bos taurus) [19] = target: T1, Tubulin (Bos taurus); assay: Percentage inhibition of colchicine binding by derivatives of 2-phenyl-4-quinolone at the ratio of 1:1; assay type: protein assay; settings: concentration not given here

Sequence of Tubulin beta chain (Q6B856 whole entry): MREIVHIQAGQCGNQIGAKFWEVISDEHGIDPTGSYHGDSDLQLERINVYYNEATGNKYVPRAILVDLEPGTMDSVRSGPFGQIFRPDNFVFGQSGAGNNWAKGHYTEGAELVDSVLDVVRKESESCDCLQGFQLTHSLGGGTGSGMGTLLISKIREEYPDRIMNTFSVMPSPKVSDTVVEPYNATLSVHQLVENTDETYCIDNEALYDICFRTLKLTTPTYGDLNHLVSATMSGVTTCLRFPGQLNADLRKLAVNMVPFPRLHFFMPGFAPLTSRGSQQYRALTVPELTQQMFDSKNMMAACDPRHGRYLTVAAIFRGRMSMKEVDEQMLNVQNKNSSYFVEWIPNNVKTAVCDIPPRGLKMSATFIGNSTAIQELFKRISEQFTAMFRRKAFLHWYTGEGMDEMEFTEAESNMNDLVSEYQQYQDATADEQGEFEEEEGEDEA

Row | IC50 (Tubulin beta chain) [µM] | SMILES | EC50 (L1210 (1565)) [µg/mL] | EC50 (P388) [µg/mL] | EC50 (A549) [µg/mL] | EC50 (KB) [µg/mL] | EC50 (HCT-8) [µg/mL] | EC50 (RPMI-7951) [µg/mL] | other results
1 | – | COCOc1ccc(-c2cc(=O)c3ccccc3n2C)cc1 | > 10 | > 10 | – | – | – | – | –
2 | – | CCOc1cc(-c2ccccc2)nc2ccccc12 | > 10 | 6 (≈ 24.1 µM) | > 10 | 6.7 (≈ 26.9 µM) | > 10 | – | –
3 | 3.3 | Oc1cc(-c2ccccc2)nc2ccc(F)cc12 | < 0.01 | 0.08 (≈ 0.334 µM) | 0.38 (≈ 1.59 µM) | < 0.01 | 1.36 (≈ 5.68 µM) | 0.53 (≈ 2.22 µM) | –
4 | – | COc1cc(-c2ccccc2)nc2ccccc12 | > 10 | 4.5 (≈ 19.1 µM) | > 10 | > 10 | > 10 | – | –
5 | – | CCCCOc1cc(-c2ccccc2)nc2ccccc12 | > 10 | > 10 | > 10 | 3.8 (≈ 13.7 µM) | > 10 | – | –
6 | – | CS(=O)(=O)Oc1cc(-c2ccccc2)nc2ccccc12 | 6.04 (≈ 20.2 µM) | > 10 | 6.21 (≈ 20.7 µM) | 2.8 (≈ 9.35 µM) | 5.6 (≈ 18.7 µM) | – | –
7 | – | CC(C)COc1cc(-c2ccccc2)nc2ccccc12 | > 10 | > 10 | > 10 | > 4 | > 10 | – | –
8 | – | COc1ccc(/C=C\c2cc(OC)c(OC)c(OC)c2)cc1O | – | – | – | – | – | – | inhibition [13]: 97%
9 | – | CN(C)CCOc1cc(-c2ccccc2)nc2ccccc12 | > 10 | > 10 | > 10 | > 4 | > 10 | – | –
10 | 3.4 | Oc1ccc2c(O)cc(-c3ccccc3)nc2c1 | 0.45 (≈ 1.9 µM) | 0.81 (≈ 3.41 µM) | 0.81 (≈ 3.41 µM) | 0.55 (≈ 2.32 µM) | > 10 | 0.52 (≈ 2.19 µM) | –
11 | > 40 | COc1cccc2c(O)cc(-c3ccccc3)nc12 | 7.68 (≈ 30.6 µM) | > 10 | 6.77 (≈ 26.9 µM) | 5.05 (≈ 20.1 µM) | 0.55 (≈ 2.19 µM) | > 10 | –

Row | SMILES | IC50 (Tubulin beta chain) [µM] | EC50 (L1210 (1565)) [µg/mL] | EC50 (P388) [µg/mL] | EC50 (A549) [µg/mL] | EC50 (KB) [µg/mL] | EC50 (HCT-8) [µg/mL] | EC50 (RPMI-7951) [µg/mL] | other results
12 | Oc1cc(-c2ccccc2)nc2cc(F)ccc12 | 3.7 | 0.16 (≈ 0.669 µM) | 0.29 (≈ 1.21 µM) | 0.96 (≈ 4.01 µM) | < 0.1 | 3.45 (≈ 14.4 µM) | 0.37 (≈ 1.55 µM) | LC50 (COLO 205 [1]): -4; TGI (COLO 205 [2]): -6.1; TGI (HCC 2998 [3]): -5.6; LC50 (HCC 2998 [4]): >-4; LC50 (HT-29 [5]): >-4; LC50 (KM-20L2 [6]): -5.6; TGI (KM-20L2 [7]): -6.3; LC50 (SF-539 [8]): >-4; TGI (SF-539 [9]): -6; inhibition (Tubulin (Bos taurus) [10]): 34%; inhibition (Tubulin (Bos taurus) [11]): 7%; TGI (HT-29 [12]): -5.6
13 | Oc1cc(-c2ccccc2)nc2ccc(Cl)cc12 | 3.2 | 0.5 (≈ 1.96 µM) | 0.84 (≈ 3.29 µM) | 0.51 (≈ 1.99 µM) | 0.49 (≈ 1.92 µM) | 0.7 (≈ 2.74 µM) | 0.64 (≈ 2.5 µM) | LC50 (COLO 205 [14]): -4; TGI (COLO 205 [2]): -5.6; TGI (HCC 2998 [3]): -5; LC50 (HCC 2998 [4]): >-5; LC50 (HT-29 [5]): >-4; LC50 [15]: -4; TGI [16]: -5.4; TGI (SF-539 [9]): -5.4; LC50 (SF-539 [17]): >-4; inhibition (Tubulin (Bos taurus) [18]): 21%; inhibition (Tubulin (Bos taurus) [19]): 6%; TGI (HT-29 [12]): -4.9
